Source: PubChem (Sanford-Burnham Center for Chemical Genomics)
STEP inh: STEP phosphatase inhibitors, primary screen, biochemical, fluorescence intensity, uHTS | AID 588621, 2011 | actives 0.25% (n = 360,000) | recombinant STEP, OMFP fluorogenic substrate | inhibition, % at 20 µM;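 active means inhibition at 20 µM, scaled per plate between control wells, above about 37%, limit read from the data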
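Material: STEP (striatal-enriched tyrosine phosphatase) enzyme, cell-free; Compound dosing: 20 µM single dose in 1% DMSO; Technique: fluorescence read at 480 nm ex / 540 nm em; Times: reaction 20 min, ambient temperature; Medium: 50 mM Bis-Tris pH 6.0 with 2.5 mM DTT and 0.005% Tween 20; Also added: OMFP at 25 µM.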
SUMO1 PPI mod: modulators of SUMO1 protein-protein interactions, primary screen, biochemical, uHTS; actives 0.33% (n = 360,000); Small ubiquitin-related modifier 1 (Homo sapiens), P63165; inhibition, % at 20 µM; SUMO1 binding to a labelled peptide, TR-FRET, 1 h; in the data active means inhibition above about 37%
HKDC1 inh: HKDC1 hexokinase inhibitors, primary screen, biochemical, fluorescence, uHTS. recombinant HKDC1, G6PDH/diaphorase resazurin coupled fluorescence. actives 0.16% (n = 340,000). Q2TB90. inhibition, % at 20 µM;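 active means inhibition above about 35% when tested at 20 µM, limit read from the data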
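test system = in-house recombinant HK5 (HKDC1) enzyme | amount = HKDC1 at 5 µg/mL | control set = DMSO-enzyme wells negative, buffer-substituted wells positive | compound = one dose of 20 µM, 1% DMSO | schedule = reaction time 90 min, room temperature, protected from light | technique = resorufin fluorescence at 613 nm | reagent = glucose with 1 mM ATP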
LMPTP block: LMPTP phosphatase inhibitors, primary screen, biochemical, fluorescence intensity, uHTS; AID 651560, 2012; Low molecular weight phosphotyrosine protein phosphatase (Homo sapiens), P24666; actives 0.22% (n = 360,000); recombinant LMPTP-A, OMFP fluorogenic substrate; inhibition, % at 20 µM;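 active means compounds that cut the enzyme signal by at least half of the control window in the single-dose screen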
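Test system: LMPTP-A phosphatase enzyme. Amount: LMPTP-A at 0.625 nM final in the reaction. Reagent: OMFP substrate, 400 µM final. Times: 50 min at room temperature. Signal: endpoint fluorescence intensity from OMFP dephosphorylation. Read-out basis: % inhibition. Benchmarks: no-enzyme and uninhibited controls.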
Scp-1 inhibitor: Scp-1 phosphatase inhibitors, primary screen, biochemical, colorimetric, uHTS; AID 493091, 2011; Carboxy-terminal domain RNA polymerase II polypeptide A small phosphatase 1 (Homo …; inhibition, % at 20 µM; Recombinant Scp1, phosphopeptide, malachite green phosphate absorbance; actives 0.88% (n = 340,000);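 active means inhibition above about 50% at 20 µM, limit read from the data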
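Incubation: 45 min enzyme reaction at room temperature / System: truncated SCP-1 phosphatase (76-261aa) / Reagent: Phospho 17-mer peptide substrate / Buffer or medium: Acidic Tris acetate buffer with magnesium and detergent / Signal: absorbance at 630 nm / Doses: one concentration, 20 µM, with 1.0% DMSO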
DNMT1 block: human DNMT1 methyltransferase inhibitors, primary screen, biochemical, molecular beacon, fluorescence, HinP1I cleavage, uHTS; DNA (cytosine-5)-methyltransferase 1 (Homo sapiens), P26358; inhibition (reported as % activation of signal), % at 10 µM; actives 0.83% (n = 360,000); in the data active means inhibition above about 50%
Target sequence (P26358 504-1616 limits assumed): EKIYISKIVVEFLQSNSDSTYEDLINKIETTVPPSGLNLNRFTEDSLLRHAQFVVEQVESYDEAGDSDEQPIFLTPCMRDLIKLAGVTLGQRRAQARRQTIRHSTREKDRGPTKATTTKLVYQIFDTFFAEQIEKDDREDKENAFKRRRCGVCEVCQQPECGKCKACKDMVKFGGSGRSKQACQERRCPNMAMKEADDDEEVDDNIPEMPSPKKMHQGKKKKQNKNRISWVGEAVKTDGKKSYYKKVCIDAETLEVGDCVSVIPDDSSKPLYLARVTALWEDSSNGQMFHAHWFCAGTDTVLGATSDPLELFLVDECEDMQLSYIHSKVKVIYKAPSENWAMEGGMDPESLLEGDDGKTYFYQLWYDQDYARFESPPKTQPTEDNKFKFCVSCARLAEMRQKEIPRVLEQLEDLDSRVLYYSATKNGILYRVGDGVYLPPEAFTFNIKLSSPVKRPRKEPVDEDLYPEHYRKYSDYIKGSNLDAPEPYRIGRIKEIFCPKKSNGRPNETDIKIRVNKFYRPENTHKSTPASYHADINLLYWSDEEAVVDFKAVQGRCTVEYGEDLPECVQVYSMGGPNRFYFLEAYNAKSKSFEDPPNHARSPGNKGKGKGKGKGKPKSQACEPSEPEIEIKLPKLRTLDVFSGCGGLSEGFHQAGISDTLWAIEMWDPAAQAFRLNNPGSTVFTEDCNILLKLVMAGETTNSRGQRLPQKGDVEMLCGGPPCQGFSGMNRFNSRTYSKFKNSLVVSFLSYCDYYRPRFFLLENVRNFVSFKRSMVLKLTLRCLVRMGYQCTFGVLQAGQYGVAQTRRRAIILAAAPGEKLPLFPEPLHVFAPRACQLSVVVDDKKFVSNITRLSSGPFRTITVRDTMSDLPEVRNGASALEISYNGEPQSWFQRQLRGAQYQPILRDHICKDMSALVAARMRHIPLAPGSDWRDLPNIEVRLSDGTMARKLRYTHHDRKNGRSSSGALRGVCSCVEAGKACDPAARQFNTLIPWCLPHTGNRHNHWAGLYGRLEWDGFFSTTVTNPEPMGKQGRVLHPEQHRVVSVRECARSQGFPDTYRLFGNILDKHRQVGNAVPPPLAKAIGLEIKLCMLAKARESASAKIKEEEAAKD
Scp-1 conf: Scp-1 phosphatase inhibitors, retest, confirmation, biochemical, colorimetric, single concentration | shares compounds with Scp-1 inhibitor | recombinant SCP-1 catalytic domain, phosphate release, malachite green absorbance | inhibition, % at 20 µM | actives 61% (n = 2,500) | AID 540281, 2011
Scp-1 MG ctr: colorimetric readout interference by compounds, confirmation, artefact control for Scp-1 inhibitor project, biochemical, single concentration; 2,500 tested, under 10 active; Colorimetric interference counterscreen, malachite green absorbance 630 nm; AID 540313, 2011; apparent inhibition (interference), % at 20 µM; shares compounds with Scp-1 inhibitor;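 further: compounds added after enzyme reaction finished so only phosphate colour detection is probed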
Scp1 DSF: Scp-1 binding by thermal shift, confirmation, orthogonal assay for Scp-1 inhibitor project, biophysical, differential scanning fluorimetry; shares compounds with Scp-1 inhibitor; Recombinant SCP1, Sypro Orange thermal shift Tm; thermal shift relative to vanadate control, % at 40 µM; actives 25% (n = 1,500); AID 540329, 2011;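 active means substances whose mean melting-temperature shift, as a percentage of the reference inhibitor's shift, reaches about 5.3%, limit read from the data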
Each line names hits and unclear results; the compound was inactive in the other large screens (follow-up assays come after a bar, where shown). Most compounds without a hit are left out; they make up all but 1.8% or so of the library.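 How the source made its calls, unless noted: active means inhibition of at least 30% at 20 µM; inactive means the rest.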

CS(=O)(=O)c1ccc(-c2sc3cc4c(cc3c2C(=O)NN2CCOCC2)OCO4)cc1	Scp-1 inhibitor 100.6 | Scp-1 conf 85.8 | Scp-1 MG ctr inactive | Scp1 DSF inactive
CCOC(=O)CN1C(=O)S/C(=C\c2ccc(-c3cccc(C(=O)O)c3C)o2)C1=O	none
NC(=O)C(CC(=O)O)NC(=O)[C@@H]1CCOc2c(I)cc([N+](=O)[O-])cc2C(=O)N[C@@H](CCC(=O)O)C(=O)N[C@@H](CO)C(=O)N1 (stereo partly drawn)	none (no result: STEP inh, SUMO1 PPI mod, LMPTP block, DNMT1 block)
Cc1ccccc1CNC(=O)C1CCC(=O)N(Cc2cccc(F)c2)C1 (stereo not drawn)	none | Scp-1 conf inactive | Scp-1 MG ctr inactive
O=[N+]([O-])c1ccc(O)c(Nc2ncnc3ccc(Br)cc23)c1	Scp-1 inhibitor 75 | Scp-1 conf 42 | Scp-1 MG ctr inactive | Scp1 DSF 14
CCOC(=O)c1c(-c2ccco2)csc1NC(=O)COC(=O)c1cnccn1	Scp-1 inhibitor 60 | Scp-1 conf inactive | Scp-1 MG ctr inactive
COc1ccc(CN2C(=O)CSCC2(C)C(=O)NCc2ccccc2)cc1 (stereo not drawn)	none (no result: STEP inh, HKDC1 inh, Scp-1 inhibitor, DNMT1 block)
COc1ccc(NC(=O)CCNS(=O)(=O)c2cc(Br)ccc2Br)cc1S(N)(=O)=O	none | Scp-1 conf inactive | Scp-1 MG ctr inactive
COc1ccc(/C=C(\C#N)C(=O)NCc2ccccc2)cc1O	none
CC[n+]1c(C)cc2c(sc3ccccc32)c1C	Scp-1 inhibitor 63.0 | Scp-1 conf inactive | Scp-1 MG ctr inactive
c1ccc(CCn2nnnc2C(c2cccs2)N2CCN(Cc3ccc4c(c3)OCO4)CC2)cc1 (stereo not drawn)	Scp-1 inhibitor 67.0 | Scp-1 conf inactive | Scp-1 MG ctr inactive
Nc1ccc2nc(SCC(=O)Nc3ccc(N4CCOCC4)c(Cl)c3)sc2c1	Scp-1 inhibitor 97.4 | Scp-1 conf inactive | Scp-1 MG ctr inactive
CCOC(=O)c1cn(CC)c2cc3c(cc2c1=O)OCO3	Scp-1 inhibitor 64 | Scp-1 conf inactive | Scp-1 MG ctr inactive
Cc1ccc(S(=O)(=O)CCC(=O)N2CCN(c3ccc([N+](=O)[O-])cc3)CC2)cc1	Scp-1 inhibitor 59 | Scp-1 conf inactive | Scp-1 MG ctr inactive
O=C(NNC(=O)c1ccc(Cl)cc1Cl)c1ccc2ccccc2c1	none | Scp-1 conf inactive | Scp-1 MG ctr inactive
O=C1NC(c2ccc(Cl)cc2Cl)Oc2ccccc21 (stereo not drawn)	none
O=C(Oc1ccc(-c2cnc3ccccc3n2)cc1)c1cc([N+](=O)[O-])ccc1Cl	none
O=C(Nc1ccc(C(=O)O)cc1)Nc1ccc([N+](=O)[O-])cc1	none
N#Cc1c(N)nc2c(c1N)CC(CO)O2 (stereo not drawn)	Scp-1 inhibitor 56.3 | Scp-1 conf inactive | Scp-1 MG ctr inactive
CCOC(=O)C(C(=O)Nc1cccc(C)n1)C1CCCCC1 (stereo not drawn)	none
O=C(N/N=C/C(Cl)=C/c1ccccc1)c1ccc2c(c1)OCO2	LMPTP block 56.2, Scp-1 inhibitor 101.0 | Scp-1 conf 53.1 | Scp-1 MG ctr inactive | Scp1 DSF inactive
O=C(/C=C\Nc1ccc2c(c1)OCO2)c1cccs1	none
O=C(COc1ccc(Br)cc1)Nc1ccc(NC(=O)c2ccccc2)cc1	none
Cc1cc(C(=O)N/N=C/c2cc(Br)ccc2OC(=O)c2ccccc2)n[nH]1	Scp-1 inhibitor 94.4 | Scp-1 conf 64.5 | Scp-1 MG ctr inactive | Scp1 DSF inactive
O=C(/C=C\Nc1ccc2c(c1)OCO2)c1ccc(Cl)s1	LMPTP block 63, Scp-1 inhibitor 91 | Scp-1 conf 75 | Scp-1 MG ctr inactive | Scp1 DSF inactive
CN(C(=O)COC(=O)c1ccccc1OCc1ccc(F)cc1)C1CCS(=O)(=O)C1 (stereo not drawn)	none
Cc1cc(Cl)ccc1OCc1nnc2n1CCCCC2	none
CCOC(=O)N1CCN(CCC(=O)Nc2ccc(C)c(Br)c2)CC1	none
O=C(COC(=O)COc1ccc(Br)cc1)Nc1cccnc1Cl	Scp-1 inhibitor 58.2 | Scp-1 conf inactive | Scp-1 MG ctr inactive
C[C@H](CO)N1C[C@H](C)[C@@H](CN(C)Cc2ccncc2)Oc2c(NC(=O)c3ccncc3)cccc2C1=O	none
Cc1ccc(Oc2ncccc2C(=O)NC2CCSC2=O)cc1 (stereo not drawn)	none
Cc1ccc2nc3c(cc(C(=O)NCc4ccco4)c(=N)n3Cc3ccco3)c(=O)n2c1	Scp-1 inhibitor 69 | Scp-1 conf inactive | Scp-1 MG ctr inactive
C/C(CC(=O)NC1CCCCC1)=N\NC(=O)Cc1ccc(-c2ccccc2)cc1	Scp-1 inhibitor 69.2 | Scp-1 conf 85.6 | Scp-1 MG ctr inactive | Scp1 DSF inactive
CN(/N=C/c1ccncc1)c1cnn(-c2ccc(F)c(Cl)c2)c(=O)c1Cl	Scp-1 inhibitor 54.5 | Scp-1 conf inactive | Scp-1 MG ctr inactive
COc1nc(-c2ccccc2)ccc1-c1noc(-c2ccco2)n1	Scp-1 inhibitor 99 | Scp-1 conf inactive | Scp-1 MG ctr inactive
CCOc1cccc(/C=N/NC(=O)CC2C(=O)NN=C2C)c1O (stereo not drawn)	none | Scp-1 conf inactive | Scp-1 MG ctr inactive
CC(C)c1cc(C(=O)NC2CCCCC2)no1	Scp-1 inhibitor 72.8 | Scp-1 conf inactive | Scp-1 MG ctr inactive
